Published values collected from several papers.
Lines come from different studies, so protocols differ.
Matrix: plasma

CC[C@H](C)[C@H](NC(=O)[C@H](Cc1ccccc1)NC(=O)[C@H](CCC(=O)O)NC(=O)[C@H](CCCNC(=N)N)NC(=O)[C@H](C)NC(=O)[C@H](C)NC(=O)[C@H](CCC(N)=O)NC(=O)[C@H](CCC(=O)O)NC(=O)[C@H](CCC(=O)O)NC(=O)[C@H](CC(C)C)NC(=O)[C@H](Cc1ccc(O)cc1)NC(=O)[C@H](CO)NC(=O)[C@H](CO)NC(=O)[C@@H](NC(=O)[C@H](CC(=O)O)NC(=O)[C@H](CO)NC(=O)[C@@H](NC(=O)[C@H](Cc1ccccc1)NC(=O)[C@@H](NC(=O)CNC(=O)[C@H](CCC(=O)O)NC(=O)[C@H](C)NC(=O)CCc1c[nH]cn1)[C@@H](C)O)[C@@H](C)O)C(C)C)C(=O)N[C@@H](C)C(=O)N[C@@H](Cc1c[nH]c2ccccc12)C(=O)N[C@@H](CC(C)C)C(=O)N[C@H](C(=O)N[C@@H](CCCNC(=N)N)C(=O)NCC(=O)N[C@@H](CCCNC(=N)N)C(=O)N[C@@H](CCCCNC(=O)COCCOCCNC(=O)COCCOCCNC(=O)CC[C@H](NC(=O)CCCCCCCCCCCCCCCCC(=O)O)C(=O)O)C(=O)O)C(C)C — Tmax (rat; subcutaneous; 20 nmol/kg): 10 h
N#Cc1ccc(Nc2nc(N)cc(Oc3c(F)cc(-c4ccc(C#N)cc4)cc3F)n2)cc1 — Tmax (Sprague-Dawley rat; intravenous; 1 mg/kg): 0.08 h
Oc1c(Br)cc(Cl)c2cccnc12 — Tmax (Sprague-Dawley rat; subcutaneous; 10 mg/kg): 1.2 h
CCc1cc(OC)c2nccc(N3CCc4c(cc(Cn5ccnc5)cc4-c4cn(C)nc4C(F)(F)F)C3=O)c2c1 — Tmax (male Sprague-Dawley rat; oral; 50 mg/kg): 1.7 h
CNC(=O)c1c(C)oc2cc(Oc3ncnc4cc(OC)c(OC)cc34)ccc12 — Tmax (Sprague-Dawley rat; oral; 1 mg/kg; single dose): 4.25 h
COCCOC(=O)C1=C(C)NC(C)=C(C(=O)OC(C)C)C1c1cccc([N+](=O)[O-])c1 (stereo not shown) — Tmax (male Sprague-Dawley rat; oral; 12 mg/kg): 0.33 h
O=C(Nc1cc(F)c(F)c(F)c1)c1ccc(F)c(S(=O)(=O)NCc2cccc(B(O)O)c2)c1 — Tmax (male Sprague-Dawley rat; oral; 20 mg/kg): 0.38 h
COc1nc(-c2cc(C)c(N[C@@H](C)c3cc(F)cc(F)c3)nn2)ccc1-n1cnc(C)c1 — Tmax (male Sprague-Dawley rat; oral; 5 mg/kg; single dose): 5.3 h
Cc1c(-c2ccccc2)cccc1N1C(=O)c2cc(CN[C@H](C(=O)O)C(C)O)c(OCc3cccc(C#N)c3)cc2C1=O (stereo partly shown) — Tmax (Sprague-Dawley rat; oral; 50 mg/kg): 0.53 h
N#Cc1[nH]nnc1-c1cccc(-c2cc(F)cc(C(F)(F)F)c2)c1 — Tmax (male Sprague-Dawley rat; oral; 10 mg/kg): 0.8 h
C=CC(=O)N1CC2CC(n3nc(-c4ccc(C(=O)Nc5ccccn5)cc4)c4c(N)ncnc43)CC2C1 (stereo not shown) — Tmax (male Wistar rat; oral; 3 mg/kg): 0.25 h
Cc1cc(Nc2ccc(C(F)(F)F)nc2)n2nc(C(C)(F)F)nc2n1 — Tmax (rat; oral; 200 mg/kg): 12 h
CCc1cc(C(=O)NC)c2nccc(N3CCc4c(cc(Cn5ccnc5)cc4-c4cn(C)nc4C(F)(F)F)C3=O)c2c1 — Tmax (male Sprague-Dawley rat; oral; 50 mg/kg): 1.7 h
N#Cc1[nH]nnc1-c1cccc(OCc2cc(C(F)(F)F)ccc2C(F)(F)F)c1 — Tmax (male Sprague-Dawley rat; oral; 10 mg/kg): 1.3 h
CNCc1cc(-c2ccccc2F)n(S(=O)(=O)c2cccnc2)c1 — Tmax (Sprague-Dawley rat; oral; 10 mg/kg): ~1.1 h
CC(C)(O)[C@H]1CC[C@H](Nc2ccc3ncc(-c4cccc(C(F)(F)F)c4)n3n2)CC1 — Tmax (female Sprague-Dawley rat; oral; 40 mg/kg): 1 h
